Test results: ChEMBL document CHEMBL3414571, “The discovery of macrocyclic XIAP antagonists from a DNA-programmed chemistry library, and their optimization to give lead compounds with in vivo antitumor activity” (J Med Chem, 2015)
Calls of active or inactive are those of the source. No cut-off for these calls is given here.

Experiments:
MDA-MB-231 [1] = assay: Antitumor activity against human MDA-MB-231 cells xenografted in athymic (nu+/nu+) Balb/C mouse assessed as tumor growth inhibition at 50 mg/kg, ip dosed every 3 days for total of 5 administrations; assay type: functional; settings: MDA-MB-231, ip, 72 h, route intraperitoneal, read-out: TGI
In short: (§1)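 Tumor fragments or cells were implanted subcutaneously in athymic nude mice. Once tumors were staged to 100−150 mm3, mice were dosed intraperitoneally every 3 days for 5 doses (q3d × 5).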

Mus musculus [2] = assay: Toxicity in human MDA-MB-231 cells xenografted athymic (nu+/nu+) Balb/C mouse assessed as mouse morbidity at 5 to 50 mg/kg, ip dosed every 3 days for total of 5 administrations; assay type: organism-based; design: dose 5-50 mg/kg, route intraperitoneal; settings: in vivo, 72 h
In short: (§2)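 Nude mice carrying subcutaneous MDA-MB-231 tumors staged to 100−150 mm3 were dosed intraperitoneally q3d × 5. Morbidity and body weight loss were monitored throughout the dosing regimen.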

A549 = assay: Antiproliferative activity against human A549 cells assessed as inhibition of cell proliferation after 72 hrs by MTS assay; assay type: functional, cell-based; settings: A549, 72 h
[3] = Inhibition of XIAP BIR2 (124 to 240 residues) C202A/C213G mutant (unknown origin) incubated for 60 mins by biotinylated SMAC peptide Alpha-screen assay; design: species or system Homo sapiens
[4] = Volume of distribution at steady state in Balb/C mouse at 1 mg/kg, iv administered as single dose by LC-MS/MS method; assay type: ADME, organism-based; design: dose 1 mg/kg, route intravenous; settings: in vivo, read-out: Vdss
In short: (§3)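 Mice received one intravenous dose, and parent compound levels in blood were monitored over time. Plasma pharmacokinetic parameters were derived from these concentration–time profiles.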

[5] = Mean residence time in Balb/C mouse at 1 mg/kg, iv administered as single dose by LC-MS/MS method; assay type: ADME, organism-based; design: dose 1 mg/kg, route intravenous; settings: in vivo; in short: as §3
[6] = Half life in Balb/C mouse at 1 mg/kg, iv administered as single dose by LC-MS/MS method; assay type: ADME, organism-based; design: dose 1 mg/kg, route intravenous; settings: in vivo; in short: as §3
[7] = Antitumor activity against human A875 cells xenografted in athymic (nu+/nu+) Balb/C mouse assessed as tumor growth inhibition at 50 mg/kg, ip dosed every 3 days for total of 5 administrations; assay type: functional; settings: 72 h, route intraperitoneal, read-out: TGI; in short: as §1
MDA-MB-231 [8] = assay: Antiproliferative activity against human MDA-MB-231 cells assessed as inhibition of cell proliferation after 72 hrs by MTS assay; assay type: functional, cell-based; settings: MDA-MB-231, 72 h
A875 = assay: Antitumor activity against human A875 cells xenografted in athymic (nu+/nu+) Balb/C mouse assessed as tumor growth inhibition at 50 mg/kg, ip dosed every 3 days for total of 5 administrations and measured on day 12 after last dose; assay type: functional, organism-based; design: dose 50 mg/kg; in short: as §1
[9] = Antiproliferative activity against human A875 cells assessed as inhibition of cell proliferation after 72 hrs by MTS assay; assay type: functional, cell-based; settings: A875, 72 h
Mus musculus [10] = assay: Toxicity in human MDA-MB-231 cells xenografted athymic (nu+/nu+) Balb/C mouse assessed as weight loss at 5 to 50 mg/kg, ip dosed every 3 days for total of 5 administrations; assay type: organism-based; design: dose 5-50 mg/kg, route intraperitoneal; settings: in vivo, 72 h; in short: as §2
Mus musculus [11] = assay: AUClast in Balb/C mouse at 1 mg/kg, iv administered as single dose by LC-MS/MS method; assay type: ADME, organism-based, Plasma; design: time 0 - last, dose 1 mg/kg, route intravenous; settings: in vivo; in short: as §3
MDA-MB-231 [12] = assay: Antitumor activity against human MDA-MB-231 cells xenografted in athymic (nu+/nu+) Balb/C mouse assessed as tumor growth inhibition at 5 mg/kg, ip dosed every 3 days for total of 5 administrations; assay type: functional, organism-based; design: dose 5 mg/kg; in short: as §1
MDA-MB-231 [13] = assay: Antitumor activity against human MDA-MB-231 cells xenografted in athymic (nu+/nu+) Balb/C mouse assessed as tumor growth inhibition at 20 mg/kg, ip dosed every 3 days for total of 5 administrations; assay type: functional, organism-based; design: dose 20 mg/kg; in short: as §1
[14] = molecular target: E3 ubiquitin-protein ligase XIAP (Homo sapiens, UniProt P98170); assay: Inhibition of XIAP BIR3 (241 to 356 residues) (unknown origin) incubated for 60 mins by fluoresceinated modified SMAC peptide based fluorescence polarization assay
BIR2 domain of XIAP = BIR2 domain of XIAP (Homo sapiens, UniProt P98170, C202A/C213G); assay: Inhibition of XIAP BIR2-3 (124 to 356 residues) C202A/C213G mutant (unknown origin) in human THP1 cells using fluoresceinated caspase-3 substrate by caspase-3 rescue assay; assay type: cell-based, THP-1
BIR2 domain of XIAP, sequence (P98170 whole entry C202A/C213G, looked up, the tested form may be a part): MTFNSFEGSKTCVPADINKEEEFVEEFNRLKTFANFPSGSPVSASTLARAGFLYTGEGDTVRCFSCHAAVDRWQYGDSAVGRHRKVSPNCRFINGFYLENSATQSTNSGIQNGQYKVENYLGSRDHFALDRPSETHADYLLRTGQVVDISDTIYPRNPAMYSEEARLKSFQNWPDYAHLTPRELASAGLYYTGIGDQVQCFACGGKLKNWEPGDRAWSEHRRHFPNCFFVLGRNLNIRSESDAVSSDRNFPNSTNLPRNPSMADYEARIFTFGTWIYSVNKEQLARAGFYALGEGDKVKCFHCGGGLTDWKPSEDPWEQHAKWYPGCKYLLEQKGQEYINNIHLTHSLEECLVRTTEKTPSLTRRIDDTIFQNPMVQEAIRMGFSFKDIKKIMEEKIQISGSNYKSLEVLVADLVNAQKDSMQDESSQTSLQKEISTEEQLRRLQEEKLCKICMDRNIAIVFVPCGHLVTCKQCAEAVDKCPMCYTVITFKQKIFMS

E3 ubiquitin-protein ligase XIAP, sequence (P98170 whole entry, looked up, the tested form may be a part): as the sequence (P98170 whole entry C202A/C213G, looked up, the tested form may be a part) above, with A202C, G213C counted along it

Row | Structure (SMILES) | IC50 (A549) | IC50 [3] | IC50 (MDA-MB-231 [8]) | IC50 [14] | EC50 (BIR2 domain of XIAP) | IC50 [9] | also measured
1 | CN[C@@H](C)C(=O)N[C@H](C(=O)N1C[C@@H]2C[C@H]1C(=O)N[C@@H](Cc1ccc3ccccc3c1)C(=O)N[C@H](C(=O)O)Cc1ccc(cc1)OCc1cn(nn1)[C@H]1C[C@@H](C(=O)N[C@@H](Cc3ccc4ccccc4c3)C(=O)N[C@H](C(=O)O)Cc3ccc(cc3)OCc3cn2nn3)N(C(=O)[C@@H](NC(=O)[C@H](C)NC)C(C)(C)C)C1)C(C)(C)C | > 25 µM | 0.097 µM | 0.026 µM |  |  | 0.077 µM | inhibition in vivo at 50 mg/kg (MDA-MB-231 [1]): 78%; Activity (Mus musculus [2]): Non-toxic; Vd [4]: 0.34 L/kg; MRT [5]: 47.4 min; half-life [6]: 51 min; inhibition in vivo at 50 mg/kg [7]: 148%; TGI (A875): Active; Activity (Mus musculus [10]): Non-toxic; AUClast (Mus musculus [11]): 1550 ng·h/mL; TGI (MDA-MB-231 [12]): inactive; TGI (MDA-MB-231 [13]): inactive
2 | CN[C@@H](C)C(=O)N[C@H](C(=O)N1C[C@@H]2C[C@H]1C(=O)N[C@@H](Cc1ccccc1)C(=O)N[C@H](C(=O)O)Cc1ccc(cc1)OCc1cn2nn1)C(C)C | > 25 µM | 0.139 µM | 12.5 µM | 0.16 µM | 1.4 µM | > 10 µM | 
3 | CN[C@@H](C)C(=O)N[C@H]1Cc2ccc(cc2)OCc2cn(nn2)CCOc2ccc(cc2)C[C@H](C(=O)O)NC(=O)[C@H](Cc2ccccc2)NC(=O)[C@@H]2CCCN2C1=O |  | 7.99 µM |  | 2.88 µM |  |  | 
4 | CN[C@@H](C)C(=O)N[C@H](C(=O)N1C[C@@H]2C[C@H]1C(=O)N[C@@H](Cc1ccccc1)C(=O)N[C@H](C(=O)O)Cc1ccc(cc1)NC(=O)CCc1cn2nn1)C(C)C |  | 1.97 µM |  | 0.11 µM | 6.7 µM |  | 
5 | CN[C@@H](C)C(=O)N[C@H](C(=O)N1C[C@@H]2C[C@H]1C(=O)N[C@@H](Cc1ccccc1)C(=O)N[C@@H](C(=O)O)Cc1ccc(cc1)NC(=O)CCc1cn2nn1)C(C)C |  | > 18.8 µM |  | 0.232 µM |  |  | 

Further lines, with some results ahead:

Row | IC50 (A549) | IC50 [3] | IC50 (MDA-MB-231 [8]) | IC50 [14] | EC50 (BIR2 domain of XIAP) | Structure (SMILES) | IC50 [9] | also measured
6 |  | 2.27 µM |  | 0.235 µM |  | CN[C@@H](C)C(=O)N[C@H](C(=O)N1C[C@@H]2C[C@H]1C(=O)N[C@@H](Cc1ccc3ccccc3c1)C(=O)N[C@H](C(=O)O)Cc1ccc(cc1)OCc1cn2nn1)C1CCCCC1 |  | 
7 |  | > 18.8 µM |  | 1.36 µM |  | CN[C@@H](C)C(=O)N[C@H]1CCCCNC(=O)CCc2cn(nn2)CCCC[C@@H](C(=O)O)NC(=O)[C@H](Cc2ccccc2)NC(=O)[C@@H]2CCCN2C1=O |  | 
8 | > 25 µM | 0.003 µM | 2.94 µM | 0.068 µM | 0.045 µM | CN[C@@H](C)C(=O)N[C@H](C(=O)N1C[C@@H]2C[C@H]1C(=O)N[C@@H](Cc1ccccc1)C(=O)N[C@H](C(=O)O)Cc1ccc(cc1)OCc1cn(nn1)[C@H]1C[C@@H](C(=O)N[C@@H](Cc3ccccc3)C(=O)N[C@H](C(=O)O)Cc3ccc(cc3)OCc3cn2nn3)N(C(=O)[C@@H](NC(=O)[C@H](C)NC)C(C)C)C1)C(C)C | 4.22 µM | 
9 | > 25 µM | 0.006 µM | 7.9 µM | 0.047 µM | 0.07 µM | CN[C@@H](C)C(=O)N[C@H](C(=O)N1C[C@@H]2C[C@H]1C(=O)N[C@@H](Cc1ccccc1)C(=O)N[C@H](C(=O)O)Cc1ccc(cc1)NC(=O)CCc1cn(nn1)[C@H]1C[C@@H](C(=O)N[C@@H](Cc3ccccc3)C(=O)N[C@H](C(=O)O)Cc3ccc(cc3)NC(=O)CCc3cn2nn3)N(C(=O)[C@@H](NC(=O)[C@H](C)NC)C(C)C)C1)C(C)C |  | 
